Holding throughout (test): inside-out patch clamp, block of cGMP-activated current, Hill fit
Type in all cases: cell-based

Assay [1] concerns the target T1, CNGA1 (Bos taurus, UniProt Q00194, R342D).
T1 sequence (Q00194 1-690 R342D): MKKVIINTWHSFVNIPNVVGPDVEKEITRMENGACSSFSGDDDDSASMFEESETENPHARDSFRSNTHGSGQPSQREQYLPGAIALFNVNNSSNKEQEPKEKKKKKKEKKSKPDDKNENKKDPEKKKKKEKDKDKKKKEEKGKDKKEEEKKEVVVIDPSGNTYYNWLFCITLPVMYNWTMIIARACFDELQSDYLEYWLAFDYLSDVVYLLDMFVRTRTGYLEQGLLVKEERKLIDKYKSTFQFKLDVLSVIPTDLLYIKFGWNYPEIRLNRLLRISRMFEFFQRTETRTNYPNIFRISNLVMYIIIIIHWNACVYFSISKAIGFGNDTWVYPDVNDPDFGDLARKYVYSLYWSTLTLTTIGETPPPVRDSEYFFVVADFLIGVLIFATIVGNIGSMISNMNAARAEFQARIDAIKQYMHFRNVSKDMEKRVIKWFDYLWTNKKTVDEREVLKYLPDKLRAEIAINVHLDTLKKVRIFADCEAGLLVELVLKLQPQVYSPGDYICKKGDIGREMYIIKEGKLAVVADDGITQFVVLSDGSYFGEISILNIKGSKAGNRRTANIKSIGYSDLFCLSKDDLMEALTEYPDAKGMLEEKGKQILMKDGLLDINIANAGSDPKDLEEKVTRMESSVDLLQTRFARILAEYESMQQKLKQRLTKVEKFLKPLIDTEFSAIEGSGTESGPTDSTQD

A further assay has as its target T2, CNGA2 (Rattus norvegicus, UniProt Q00195).
T2 sequence (Q00195 1-664): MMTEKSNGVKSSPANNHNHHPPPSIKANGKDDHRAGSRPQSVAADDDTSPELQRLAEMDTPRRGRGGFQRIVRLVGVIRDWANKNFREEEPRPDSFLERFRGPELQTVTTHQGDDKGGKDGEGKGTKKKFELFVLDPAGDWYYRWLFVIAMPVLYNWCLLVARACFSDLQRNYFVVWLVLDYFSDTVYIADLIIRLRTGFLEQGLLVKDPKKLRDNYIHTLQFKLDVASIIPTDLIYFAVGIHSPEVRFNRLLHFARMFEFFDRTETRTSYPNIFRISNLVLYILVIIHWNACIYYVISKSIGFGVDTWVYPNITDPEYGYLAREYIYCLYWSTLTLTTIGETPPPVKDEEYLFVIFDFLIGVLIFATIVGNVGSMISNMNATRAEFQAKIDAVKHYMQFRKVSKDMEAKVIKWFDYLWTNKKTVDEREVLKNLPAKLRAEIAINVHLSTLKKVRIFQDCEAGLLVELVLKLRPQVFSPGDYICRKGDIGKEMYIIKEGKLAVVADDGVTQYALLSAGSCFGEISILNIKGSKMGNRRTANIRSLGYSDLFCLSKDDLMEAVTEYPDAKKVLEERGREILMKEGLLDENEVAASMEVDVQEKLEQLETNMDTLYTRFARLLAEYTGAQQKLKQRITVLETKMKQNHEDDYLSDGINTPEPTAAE
In outline:
(§1)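 Channels expressed in Xenopus oocytes 2–10 d after cRNA injection; inside-out patches, room temperature. […] Blocker applied at 0 mV with 20-ms steps to +20 mV every 5 s. Currents were cGMP-free subtracted. Hill fit, SEM, n = 5–7 patches.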

For assay [2], the target named is T3, CNGA1 (Bos taurus, UniProt Q00194).
T3 sequence (Q00194 1-690): T1 sequence (Q00194 1-690 R342D) with D342R
An outline of the steps: as §1

Assay [3] addresses T4, CNGA1 (Bos taurus, UniProt Q00194, R342Y).
T4 sequence (Q00194 1-690 R342Y): T1 sequence (Q00194 1-690 R342D) with D342Y

Where a chain is given by its changes, count along the chain named.

Among the data in PMC1389615 (The Journal of General Physiology, 2004) are IC50 values, retold here.

With `Cc1cc(N)c2ccccc2[n+]1CCCCCCCCCC[n+]1c(C)cc(N)c2ccccc21` [dequalinium], the IC50 against CNGA1 [1] was 123 ± 0.2 nM; on CNGA2, 2400 ± 290 nM; at CNGA1 [2], 189 ± 4.19 nM; against CNGA1 [3] it was 91 ± 0.1 nM.
